This is an account of results in ChEMBL document CHEMBL2157972, “Selenophene-containing inhibitors of type IIA bacterial topoisomerases” (J Med Chem, 2011).

In data set [1] the test system is Staphylococcus aureus. Nature of the data set: Antimicrobial activity against fluoroquinolone sensitive Staphylococcus aureus. The data set is classed as functional. An outline of the steps: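 Standard susceptibility testing. The read-out is the minimum inhibitory concentration, reported in μg/mL.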
Data set [2] concerns Staphylococcus aureus. As to the kind of experiment: Antimicrobial activity against fluoroquinolone resistant Staphylococcus aureus. The data set is classed as functional. A digest of the protocol:
(§1)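 Read-out is the minimum inhibitory concentration (MIC), reported in μg/mL, from standard antimicrobial susceptibility testing.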

In data set [3] the target is T1, Voltage-gated inwardly rectifying potassium channel KCNH2 (Homo sapiens, UniProt Q12809).
Data set [4] concerns Staphylococcus aureus. Nature of the data set: Antibacterial activity against methicillin-sensitive Staphylococcus aureus ATCC 29213. The data set is classed as functional. An outline of the steps:
as §1

In a further data set the target is DNA gyrase (Staphylococcus aureus, UniProt P0A0K8+P20831). As to the kind of experiment: Inhibition of Staphylococcus aureus DNA gyrase by supercoiling assay. The data set is classed as protein-complex assay.
Data set [5] relates to Staphylococcus aureus. Nature of the data set: Antibacterial activity against fluoroquinolone resistant Staphylococcus aureus 1-FQR2M BK2384 expressing GyrA Ser84Leu mutant and GrlA Ser80Phe mutant. The data set is classed as functional. An outline of the steps:
as §1

Data set [6] is described as follows: Cytotoxicity against human HepG2 cell line after 72 hrs. The data set is classed as cell-based. The note with it: HepG2 cells.
The nature of data set [7]: Cytotoxicity against […] CHO cell line after 72 hrs. The data set is classed as cell-based, Cricetulus griseus. The settings on record: chinese hamster, CHO cells.
The test system of data set [8] is Staphylococcus aureus. As to the kind of experiment: Antibacterial activity against fluoroquinolone resistant Staphylococcus aureus 2-FQR2M NY2746 expressing GyrA Ser84Leu mutant and GrlA Ser80Phe mutant. The data set is classed as functional. An outline of the steps: as §1
In data set [9] the test system is Staphylococcus aureus. As to the kind of experiment: Antibacterial activity against fluoroquinolone resistant Staphylococcus aureus 4-FQR3M BSA643 expressing GyrA Ser84Leu mutant and GrlA Ser80Tyr and Glu84Gly mutant. The data set is classed as functional. An outline of the steps:
as §1

The test system of data set [10] is Staphylococcus aureus. As to the kind of experiment: Antibacterial activity against methicillin-resistant Staphylococcus aureus ATCC 700699. The data set is classed as functional. An outline of the steps: as §1
Data set [11] is described as follows: Cytotoxicity against human Hep2 cell line after 72 hrs. The data set is classed as cell-based. The settings on record: HEp-2 cells. A digest of the protocol:
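Human laryngeal epidermoid carcinoma Hep2 cells were exposed for 72 h.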

Data set [12] can be described thus: Cytotoxicity against human HeLa cell line after 72 hrs. The data set is classed as cell-based. The note with it: HeLa cells.
Data set [13] in a line: Inhibition of Staphylococcus aureus topoisomerase 4 by decatenation assay. An outline of the steps:
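Enzyme activity was measured by topoisomerase IV decatenation using S. aureus enzyme. Inhibition is reported as a concentration in μM.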

The subject of data set [14] is Staphylococcus aureus. As to the kind of experiment: Antibacterial activity against fluoroquinolone resistant Staphylococcus aureus 5-FQR4M BSA678 expressing GyrA Ser84Leu and Ser85Pro mutant and GrlA Ser80Phe and Glu84Lys mutant. The data set is classed as functional. A digest of the protocol:
as §1

Data set [15] concerns Staphylococcus aureus. As to the kind of experiment: Antibacterial activity against fluoroquinolone resistant Staphylococcus aureus 3-FQR3M ATCC 700699 expressing GyrA Ser84Leu mutant and Glu409Lys mutant and GrlA Ser80Phe mutant. The data set is classed as functional. A digest of the protocol: as §1
A further data set deals with hERG (KCNH2) (Homo sapiens, UniProt Q12809). As to the kind of experiment: Inhibition of human ERG expressed in mammalian cells at 10 uM by patch clamp method. The data set is classed as cell-based. The note with it: mammalian cells that express hERG. For orientation: Patch clamp records ionic current or voltage across a cell membrane.
The target of data set [16] is T1, Voltage-gated inwardly rectifying potassium channel KCNH2. As to the kind of experiment: Inhibition of human ERG expressed in mammalian cells by patch clamp method. The data set is classed as cell-based.

pIC50: −log10 of the molar value. Converted amounts (≈) assume the structure as drawn. Some results are limits rather than exact numbers.

Turning to `COc1ccc2ncc(F)c([C@@H](O)CC[C@@H]3CCN(CCSc4cccs4)C[C@@H]3C(=O)O)c2c1`, the MIC90 – broadly, the lowest concentration that inhibits either 90% of growth or 90% of the strains tested, depending on the study – in the data set with Staphylococcus aureus [1] is 1 µg/mL (≈ 1.98 µM); against Staphylococcus aureus [2], 0.5 µg/mL (≈ 0.991 µM). Moreover, in data set [3], the pIC50 (commonly −log10 of the IC50, conventionally taken in molar units) is 3.91.

For the molecule `COc1ccc2nccc([C@H](O)CC[C@@H]3CCN(CCSc4ccco4)C[C@@H]3C(=O)O)c2c1` (mixture of isomers), the MIC (as a rule, the lowest concentration found to suppress growth) in the data set on Staphylococcus aureus [4] was found to be 4 µg/mL; in the data set on Staphylococcus aureus [5], 8 µg/mL; in the data set with Staphylococcus aureus [8] it was 8 µg/mL; against Staphylococcus aureus [9] it was 16 µg/mL; against Staphylococcus aureus [10], 4 µg/mL; with Staphylococcus aureus [14] it was 32 µg/mL. For the same molecule, the minimum inhibitory concentration (MIC) with Staphylococcus aureus [15] was 4 µg/mL. Also, the pIC50 was 4.99 at DNA gyrase and below 4.00 in data set [13]. In addition, the CC50 at 72 h in [6], in data set [7], in data set [11] and in data set [12] was above 100 µM throughout. Further, at hERG (KCNH2), the inhibition (usually how much of the control response was suppressed) at 10 µM was determined as 14%.

Consider `COc1ccc2nccc([C@@H](O)CC[C@@H]3CCN(CCSc4ccco4)C[C@@H]3C(=O)O)c2c1` (mixture of isomers), for which the MIC with Staphylococcus aureus [4] came out at 2 µg/mL; against Staphylococcus aureus [5], 4 µg/mL; with Staphylococcus aureus [8], 2 µg/mL; with Staphylococcus aureus [9], 4 µg/mL; in the data set on Staphylococcus aureus [10] it was 2 µg/mL; in the data set with Staphylococcus aureus [14] it was 8 µg/mL. In the data set with Staphylococcus aureus [15], this molecule had an MIC of 2 µg/mL. Also, the pIC50 against DNA gyrase was 5.33; in data set [16], above 4.52; in data set [13], below 4.00. Moreover, the CC50 at 72 h in data set [6], in data set [7], in data set [11] and in [12] was above 100 µM each time. On hERG (KCNH2), this molecule had an inhibition at 10 µM of 27%.

In the case of `COc1ccc2nccc([C@H](O)CC[C@@H]3CCN(CCSc4cccs4)C[C@@H]3C(=O)O)c2c1` (mixture of isomers), the MIC with Staphylococcus aureus [4] turned out to be 1 µg/mL; in the data set with Staphylococcus aureus [5], 1 µg/mL; against Staphylococcus aureus [8], 1 µg/mL; against Staphylococcus aureus [9], 1 µg/mL; in the data set with Staphylococcus aureus [10], 0.5 µg/mL; against Staphylococcus aureus [14], 4 µg/mL. In the data set on Staphylococcus aureus [15], this molecule displayed an MIC of 0.5 µg/mL. For the same molecule, the pIC50 on DNA gyrase was 5.48; in data set [13] it was 4.64. Further, the CC50 at 72 h in [6], in [7], in data set [11] and in [12] was above 100 µM each time.

As for `COc1ccc2nccc([C@@H](O)CC[C@@H]3CCN(CCSc4cccs4)C[C@@H]3C(=O)O)c2c1` (mixture of isomers), the MIC is 0.25 µg/mL against Staphylococcus aureus [4]; 0.25 µg/mL against Staphylococcus aureus [5]; 0.25 µg/mL against Staphylococcus aureus [8]; 0.25 µg/mL against Staphylococcus aureus [9]; 0.13 µg/mL in the data set with Staphylococcus aureus [10]; 0.5 µg/mL in the data set with Staphylococcus aureus [14]. In the data set on Staphylococcus aureus [15], this molecule registered an MIC of 0.13 µg/mL. The pIC50 against DNA gyrase was 5.85; in data set [13], 4.35. The values for the MIC90 in the data set on Staphylococcus aureus [1] and against Staphylococcus aureus [2] were 1 µg/mL and 0.5 µg/mL, respectively. The CC50 at 72 h in [6], in [7], in [11] and in data set [12] was above 100 µM each time.
